Measurements taken from ChEMBL document CHEMBL1153488, “Discovery of (3-endo)-3-(2-cyano-2,2-diphenylethyl)-8,8-dimethyl-8-azoniabicyclo[3.2.1]octane bromide as an efficacious inhaled muscarinic acetylcholine receptor antagonist for the treatment of COPD” (Bioorg Med Chem Lett, 2009).
Active and inactive are the calls of the source. The calls are words filed in the database; no cut-off is given here.

Key:
[1] = target: T1, Muscarinic acetylcholine receptor M3 (Homo sapiens, UniProt P20309); assay: Agonist activity at human cloned muscarinic M3 receptor expressed in CHO cells assessed as effect on calcium mobilization by FLIPR; format: functional, cell-based
Outline: (§1)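 CHO cells stably carrying cloned human M1, M2 or M3 receptor; compound applied alone and checked for direct receptor stimulation, read as calcium mobilization on a standard FLIPR protocol.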

[2] = target: T1, Muscarinic acetylcholine receptor M3; assay: Antagonist activity against human cloned muscarinic M3 receptor expressed in CHO cells assessed as inhibition of acetylcholine-induced calcium mobilization by FLIPR; format: functional, cell-based
[3] = target: T2, Muscarinic acetylcholine receptor M2 (Homo sapiens, UniProt P08172); assay: Antagonist activity against human cloned muscarinic M2 receptor expressed in CHO cells assessed as inhibition of acetylcholine-induced calcium mobilization by FLIPR; format: functional, cell-based
T2 sequence (P08172 whole entry): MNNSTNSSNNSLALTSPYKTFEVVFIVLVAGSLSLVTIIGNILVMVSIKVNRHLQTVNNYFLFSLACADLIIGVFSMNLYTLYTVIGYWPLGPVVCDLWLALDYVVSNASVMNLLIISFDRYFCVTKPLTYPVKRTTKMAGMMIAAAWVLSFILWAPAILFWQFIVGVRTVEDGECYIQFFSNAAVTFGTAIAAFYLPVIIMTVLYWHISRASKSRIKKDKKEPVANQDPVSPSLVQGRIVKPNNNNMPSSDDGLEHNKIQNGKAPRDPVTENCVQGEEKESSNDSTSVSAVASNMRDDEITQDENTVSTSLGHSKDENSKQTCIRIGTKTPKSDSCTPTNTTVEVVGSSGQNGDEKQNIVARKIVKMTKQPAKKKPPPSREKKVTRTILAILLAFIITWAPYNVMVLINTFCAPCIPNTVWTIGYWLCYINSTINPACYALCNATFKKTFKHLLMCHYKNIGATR

[4] = target: T3, Muscarinic acetylcholine receptor M1 (Homo sapiens) (UniProt P11229); assay: Agonist activity at human cloned muscarinic M1 receptor expressed in CHO cells assessed as effect on calcium mobilization by FLIPR; format: functional, cell-based; outline: as §1
T3 sequence (whole entry): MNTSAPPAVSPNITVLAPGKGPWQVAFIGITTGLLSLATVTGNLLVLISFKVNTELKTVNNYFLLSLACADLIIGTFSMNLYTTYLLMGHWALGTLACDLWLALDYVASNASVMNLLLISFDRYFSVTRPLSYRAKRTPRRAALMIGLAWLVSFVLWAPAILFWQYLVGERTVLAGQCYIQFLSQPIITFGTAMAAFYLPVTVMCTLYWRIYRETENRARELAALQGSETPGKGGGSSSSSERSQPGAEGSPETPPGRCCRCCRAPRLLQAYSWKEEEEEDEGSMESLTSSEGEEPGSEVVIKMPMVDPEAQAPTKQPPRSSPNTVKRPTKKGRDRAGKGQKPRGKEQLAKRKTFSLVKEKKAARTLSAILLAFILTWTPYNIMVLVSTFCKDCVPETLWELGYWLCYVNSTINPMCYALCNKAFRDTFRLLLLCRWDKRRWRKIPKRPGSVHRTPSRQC

[5] = target: T4, Muscarinic acetylcholine receptor M2 (Homo sapiens) (UniProt P08172); assay: Agonist activity at human cloned muscarinic M2 receptor expressed in CHO cells assessed as effect on calcium mobilization by FLIPR; format: functional, cell-based; outline: as §1
T4 sequence (whole entry): T2 sequence (P08172 whole entry)

[6] = target: T5, Muscarinic acetylcholine receptor M1 (Homo sapiens, UniProt P11229); assay: Antagonist activity against human cloned muscarinic M1 receptor expressed in CHO cells assessed as inhibition of acetylcholine-induced calcium mobilization by FLIPR; format: functional, cell-based
T5 sequence (P11229 whole entry): T3 sequence (whole entry)

[7] = target: T1, Muscarinic acetylcholine receptor M3; assay: Displacement of [3H]N-methyl Scopolamine from human cloned muscarinic M3 receptor expressed in CHO cell membrane; format: cell membranes
Outline: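 SPA-format competition binding on membranes from CHO cells expressing the human M3 receptor, against 0.5 nM [3H]-N-methyl scopolamine. Ki values are the mean of two or more independent assays.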

Mus musculus [8] = assay: Bronchoprotection in Balb/C mouse bronchoconstriction model assessed as inhibition of aerosolized methacholin-induced bronchoconstriction at 5 ug administered intranasally 24 hrs before methacholin challenge; format: functional
[9] = target: T1, Muscarinic acetylcholine receptor M3; assay: Antagonist activity against human cloned muscarinic M3 receptor expressed in CHO cells assessed as inhibition of acetylcholine-induced calcium mobilization by measuring ratio of acetylcholine EC50 in presence and absence of compound by FLIPR assay; format: functional, cell-based; conditions: read-out: pA2 (converted)
Outline: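 CHO cells expressing cloned human M3 receptor, stimulated with ACh. Calcium mobilization read by a standard FLIPR protocol. ACh EC50 was measured with and without a single concentration of compound, and pA2 was derived from the ratio of the EC50s.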

[10] = target: T2, Muscarinic acetylcholine receptor M2; assay: Displacement of [3H]N-methyl Scopolamine from human cloned muscarinic M2 receptor expressed in CHO cell membrane; format: cell membranes
Outline: (§2)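 SPA format with CHO cell membrane preparations bearing human M1 or M2 receptor; competition versus 0.5 nM [3H]-N-methyl scopolamine; Ki reported; mean of two or more independent assays.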

[11] = target: T5, Muscarinic acetylcholine receptor M1; assay: Antagonist activity against human cloned muscarinic M1 receptor expressed in CHO cells assessed as inhibition of acetylcholine-induced calcium mobilization by measuring ratio of acetylcholine EC50 in presence and absence of compound by FLIPR assay; format: functional, cell-based; conditions: read-out: pA2 (converted)
Outline: (§3)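 Run as pA2 determination on FLIPR in CHO cells expressing human M1 or M2 receptor: ACh concentration–response run with and without a single concentration of compound, calcium mobilization read, and the ratio of ACh EC50 values used to derive pA2.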

[12] = target: T5, Muscarinic acetylcholine receptor M1; assay: Displacement of [3H]N-methyl Scopolamine from human cloned muscarinic M1 receptor expressed in CHO cell membrane; format: cell membranes; outline: as §2
[13] = target: T2, Muscarinic acetylcholine receptor M2; assay: Antagonist activity against human cloned muscarinic M2 receptor expressed in CHO cells assessed as inhibition of acetylcholine-induced calcium mobilization by measuring ratio of acetylcholine EC50 in presence and absence of compound by FLIPR assay; format: functional, cell-based; conditions: read-out: pA2 (converted); outline: as §3
Mus musculus [14] = assay: Bronchoprotection in Balb/C mouse bronchoconstriction model assessed as inhibition of aerosolized methacholin-induced bronchoconstriction at 50 ug administered intranasally 24 hrs before methacholin challenge; format: functional
Outline: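 Conscious mice given compound by inhalation at 50 µg per mouse 24 h before challenge with aerosolized methacholine; bronchoconstriction inhibition recorded.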

Mus musculus [15] = assay: Bronchoprotection in Balb/C mouse bronchoconstriction model assessed as inhibition of aerosolized methacholin-induced bronchoconstriction at 5 ug administered intranasally before 0.25 to 48 hrs before methacholin challenge; format: functional, organism-based
Outline: (§4)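 Balb/C mice (n = 4) dosed intranasally at 0.5 or 5.0 µg per mouse, then challenged with aerosolized methacholine 30 mg/ml for 2 min at 0.25–48 h after dosing; Penh by plethysmography over 5 min, expressed as post-drug/pre-drug Penh ratio.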

Mus musculus [16] = assay: Bronchoprotection in Balb/C mouse bronchoconstriction model assessed as inhibition of aerosolized methacholin-induced bronchoconstriction at 0.5 ug administered intranasally before 0.25 to 48 hrs before methacholin challenge; format: functional, organism-based; outline: as §4
Mus musculus [17] = assay: Bronchoprotection in Balb/C mouse bronchoconstriction model assessed as inhibition of aerosolized methacholin-induced bronchoconstriction administered intranasally before 5 hrs before methacholin challenge; format: functional, organism-based
Outline: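 Balb/C mice (n = 4) dosed intranasally across a dose range (µg/mouse), challenged 5 h later with aerosolized methacholine 30 mg/ml for 2 min; Penh by whole-body plethysmography over 5 min; ratio of post-drug to pre-drug Penh (1.0 = 0% inhibition, 0.0 = 100%); ED50 from dose–response.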

CN1[C@@H]2CC[C@H]1C[C@@H](CC(C(=O)O)(c1ccccc1)c1ccccc1)C2
Activity [1]: inactive | IC50 [2]: 687 nM | IC50 [3]: 240 nM | Activity [4]: inactive | Activity [5]: inactive | IC50 [6]: 277 nM

C[N+]1(C)[C@@H]2CC[C@H]1C[C@@H](CC(CO)(c1ccccc1)c1ccccc1)C2.[Br-]
Activity [1]: inactive | Ki [7]: 2.51 nM | IC50 [2]: < 10 nM | IC50 [3]: < 10 nM | Activity [4]: inactive | inhibition (INH) (Mus musculus [8]): 23% | Kb [9]: 3.16 nM | Ki [10]: 3.98 nM | Kb [11]: 1.58 nM | Ki [12]: 1.26 nM | Activity [5]: inactive | Kb [13]: 5.01 nM | IC50 [6]: < 10 nM

CC(=O)NCC(C[C@H]1C[C@H]2CC[C@@H](C1)N2C)(c1ccccc1)c1ccccc1
Activity [1]: inactive | IC50 [2]: 2900 nM | IC50 [3]: 3480 nM | Activity [4]: inactive | Activity [5]: inactive | IC50 [6]: 2200 nM

CN1[C@@H]2CC[C@H]1C[C@@H](CC(CNC(N)=O)(c1ccccc1)c1ccccc1)C2
Activity [1]: inactive | IC50 [2]: 6400 nM | IC50 [3]: 5340 nM | Activity [4]: inactive | Activity [5]: inactive | IC50 [6]: 3830 nM

CN1[C@@H]2CC[C@H]1C[C@@H](CC(O)(c1ccccc1)c1ccccc1)C2
Activity [1]: inactive | Ki [7]: 2 nM | IC50 [2]: < 10 nM | IC50 [3]: < 10 nM | Activity [4]: inactive | Kb [9]: 2.51 nM | inhibition (INH) (Mus musculus [14]): <5% | Ki [10]: 6.31 nM | Kb [11]: 0.794 nM | Ki [12]: 0.501 nM | Activity [5]: inactive | Kb [13]: 3.98 nM | IC50 [6]: < 10 nM

CN1[C@@H]2CC[C@H]1C[C@@H](CC(C(=O)NCc1ccccc1)(c1ccccc1)c1ccccc1)C2
Activity [1]: inactive | IC50 [2]: 839 nM | IC50 [3]: 545 nM | Activity [4]: inactive | Activity [5]: inactive | IC50 [6]: 596 nM

CCNC(=O)NCC(C[C@H]1C[C@H]2CC[C@@H](C1)N2C)(c1ccccc1)c1ccccc1
Activity [1]: inactive | IC50 [2]: 1940 nM | IC50 [3]: 1550 nM | Activity [4]: inactive | Activity [5]: inactive | IC50 [6]: 1280 nM

C[N+]1(C)[C@@H]2CC[C@H]1C[C@@H](CC(C#N)(c1ccccc1)c1ccccc1)C2.[Br-]
Activity [1]: inactive | Ki [7]: 0.0631 nM | IC50 [2]: < 10 nM | IC50 [3]: < 10 nM | Activity [4]: inactive | Activity (Mus musculus [15]): Active | inhibition (INH) (Mus musculus [8]): >95% | Kb [9]: 0.02 nM | Ki [10]: 0.158 nM | Kb [11]: 0.00398 nM | Ki [12]: 0.0501 nM | Activity [5]: inactive | Kb [13]: 0.0501 nM | IC50 [6]: < 10 nM | Activity (Mus musculus [16]): Active | Activity (Mus musculus [17]): Dose-dependent effect

C[N+]1(C)[C@@H]2CC[C@H]1C[C@@H](CC(O)(c1ccccc1)c1ccccc1)C2.[Br-]
Activity [1]: inactive | Ki [7]: 3.16 nM | IC50 [2]: < 10 nM | IC50 [3]: < 10 nM | Activity [4]: inactive | inhibition (INH) (Mus musculus [8]): 34% | Kb [9]: 0.501 nM | Ki [10]: 3.98 nM | Kb [11]: 0.251 nM | Ki [12]: 1.58 nM | Activity [5]: inactive | Kb [13]: 0.501 nM | IC50 [6]: < 10 nM

CN1[C@@H]2CC[C@H]1C[C@@H](CC(CNS(C)(=O)=O)(c1ccccc1)c1ccccc1)C2
Activity [1]: inactive | IC50 [2]: 2730 nM | IC50 [3]: 2120 nM | Activity [4]: inactive | Activity [5]: inactive | IC50 [6]: 1600 nM

CN1[C@@H]2CC[C@H]1C[C@@H](CC(c1ccccc1)(c1ccccc1)c1ccccc1)C2
Activity [1]: inactive | IC50 [2]: 206 nM | IC50 [3]: 1200 nM | Activity [4]: inactive | Activity [5]: inactive | IC50 [6]: 105 nM

CN1[C@@H]2CC[C@H]1C[C@@H](CC(CNC(=O)NCc1ccccc1)(c1ccccc1)c1ccccc1)C2
Activity [1]: inactive | IC50 [2]: 1340 nM | IC50 [3]: 1270 nM | Activity [4]: inactive | Activity [5]: inactive | IC50 [6]: 1020 nM

CN1[C@@H]2CC[C@H]1C[C@@H](CC(CO)(c1ccccc1)c1ccccc1)C2
Activity [1]: inactive | Ki [7]: 2.51 nM | IC50 [2]: < 10 nM | IC50 [3]: < 10 nM | Activity [4]: inactive | inhibition (INH) (Mus musculus [8]): 15% | Kb [9]: 3.98 nM | Ki [10]: 12.6 nM | Kb [11]: 1.26 nM | Ki [12]: 1 nM | Activity [5]: inactive | Kb [13]: 6.31 nM | IC50 [6]: < 10 nM

CN1[C@@H]2CC[C@H]1C[C@@H](CC(CNS(=O)(=O)c1ccccc1)(c1ccccc1)c1ccccc1)C2
Activity [1]: inactive | IC50 [2]: 1060 nM | IC50 [3]: 458 nM | Activity [4]: inactive | Activity [5]: inactive | IC50 [6]: 770 nM

CN1[C@@H]2CC[C@H]1C[C@@H](CC(C#N)(c1ccccc1)c1ccccc1)C2
Activity [1]: inactive | Ki [7]: 0.158 nM | IC50 [2]: < 10 nM | IC50 [3]: < 10 nM | Activity [4]: inactive | inhibition (INH) (Mus musculus [8]): 11% | Kb [9]: 0.0631 nM | Ki [10]: 0.501 nM | Kb [11]: 0.0158 nM | Ki [12]: 0.1 nM | Activity [5]: inactive | Kb [13]: 0.316 nM | IC50 [6]: < 10 nM
